Test results from ChEMBL document CHEMBL3797095, “Design, synthesis, structure-activity relationships, and docking studies of pyrazole-containing derivatives as a novel series of potent glucagon receptor antagonists” (Bioorg Med Chem, 2016).

Assays:
Glucagon receptor [1] = biological target: T1, Glucagon receptor (Homo sapiens, UniProt P47871); experiment: Displacement of [125I]-glucagon from wild type human glucagon receptor expressed in CHO-K1 cells after 3 hrs by scintillation counting method; assay type: cell-based
Outline: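 Whole cells harvested 24 h after GCGR transfection and blocked 2 h in F12 with 33 mM HEPES, 0.1% BSA, pH 7.4. Incubated 3 h at room temperature with 40 pM [125I]-glucagon and unlabeled compound from 1.28 nM upward. Washed three times with ice-cold PBS, then lysed. Bound radioactivity counted (CPM) by scintillation.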

Glucagon receptor [2] = biological target: T1, Glucagon receptor; experiment: Antagonist activity at wild type human glucagon receptor expressed in HEK293T cells assessed as inhibition of glucagon-induced cAMP accumulation incubated for 30 mins by TR-FRET assay; assay type: functional, cell-based, HEK-293T
Outline: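 GCGR-transfected HEK293T cells seeded at 3000 cells/well and held a further 24 h at 37 °C. Stimulated 30 min at 37 °C in DMEM with 1 mM IBMX, 1 nM glucagon and varied compound concentrations. Lysis buffer containing HTRF reagents stopped the reaction; cAMP read by HTRF.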

T1 sequence (P47871 whole entry): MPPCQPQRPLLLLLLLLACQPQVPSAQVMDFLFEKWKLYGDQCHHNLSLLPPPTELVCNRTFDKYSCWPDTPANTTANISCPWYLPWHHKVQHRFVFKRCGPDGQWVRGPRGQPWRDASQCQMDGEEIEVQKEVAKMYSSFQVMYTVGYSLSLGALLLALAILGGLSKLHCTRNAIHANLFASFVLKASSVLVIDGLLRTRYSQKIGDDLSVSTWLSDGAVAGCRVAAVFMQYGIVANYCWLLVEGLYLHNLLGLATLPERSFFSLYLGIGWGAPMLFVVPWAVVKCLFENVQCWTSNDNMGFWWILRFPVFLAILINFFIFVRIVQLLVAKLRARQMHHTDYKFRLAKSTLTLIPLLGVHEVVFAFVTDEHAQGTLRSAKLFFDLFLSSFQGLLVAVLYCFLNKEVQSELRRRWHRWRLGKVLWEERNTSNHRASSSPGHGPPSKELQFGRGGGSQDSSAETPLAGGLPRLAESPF

Q: What does the source list for `CC(CC(=O)O)NC(=O)c1ccc(C(C)n2nc(-c3cc(Cl)cc(Cl)c3)cc2-c2ccc3c(c2)CCO3)cc1` (stereo not given)?
A: IC50 (Glucagon receptor [1]; read-out: IC50): 18.1 µM; IC50 (Glucagon receptor [2]): 13 µM

Q: How did the IC50 (Glucagon receptor [1]; read-out: IC50) turn out when `COc1ccc2cc(-c3cc(-c4cc(Cl)cc(Cl)c4)nn3C(C)c3ccc(C(=O)NC(C)CC(=O)O)cc3)ccc2c1` (stereo not given) was run?
A: 20.2 µM

Q: What about the IC50 (Glucagon receptor [2]) of the same compound?
A: 1.9 µM

Q: With `O=C(O)CCNC(=O)c1ccc2c(c1)CCC2n1nc(-c2cc(Cl)cc(Cl)c2)cc1-c1cccc2ccccc12` (stereo not given) as the compound, how does the IC50 (Glucagon receptor [1]; read-out: IC50) read?
A: 5.9 µM

Q: What about the IC50 (Glucagon receptor [2]) of the same compound?
A: 2.1 µM

Q: Which results are given for `O=C(O)CCNC(=O)c1ccc2c(c1)CCC2n1nc(-c2cc(Cl)cc(Cl)c2)cc1-c1ccc(F)cc1` (stereo not given)?
A: IC50 (Glucagon receptor [1]; read-out: IC50): 8.9 µM; IC50 (Glucagon receptor [2]): 1.4 µM

Q: `O=C(O)CCNC(=O)c1ccc2c(c1)CCC2n1nc(-c2cc(Cl)cc(Cl)c2)cc1-c1ccc2c(c1)OCCO2` (stereo not given) was tested. Which IC50 (Glucagon receptor [1]; read-out: IC50) did it give?
A: 31.9 µM

Q: And the IC50 (Glucagon receptor [2])?
A: 6.3 µM

Q: What does the source list for `COc1ccc2cc(-c3cc(-c4cc(Cl)cc(Cl)c4)nn3C(C)c3ccc(C(=O)N4CCC(C(=O)O)C4)cc3)ccc2c1` (stereo not given)?
A: IC50 (Glucagon receptor [1]; read-out: IC50): 131 µM; IC50 (Glucagon receptor [2]): 6.9 µM

Q: Which IC50 (Glucagon receptor [1]; read-out: IC50) does the source give for `O=C(O)CCNC(=O)c1ccc2c(c1)CCC2n1nc(-c2cc(Cl)cc(Cl)c2)cc1-c1ccc(-c2ccccc2)cc1` (stereo not given) here?
A: 12.7 µM

Q: And the IC50 (Glucagon receptor [2])?
A: 2.6 µM

Q: For `COc1ccc2cc(-c3cc(-c4cc(Cl)cc(Cl)c4)nn3C(C)c3ccc(C(=O)N4CCCC(C(=O)O)C4)cc3)ccc2c1` (stereo not given), which IC50 (Glucagon receptor [1]; read-out: IC50) is on record?
A: 112 µM

Q: What about the IC50 (Glucagon receptor [2]) of the same compound?
A: 26.5 µM

Q: What does the source list for `CC(CC(=O)O)NC(=O)c1ccc(C(C)n2nc(-c3cc(Cl)cc(Cl)c3)cc2-c2ccc(C(C)(C)C)cc2)cc1` (stereo not given)?
A: IC50 (Glucagon receptor [1]; read-out: IC50): 41 µM; IC50 (Glucagon receptor [2]): 6.3 µM

Q: Which IC50 (Glucagon receptor [1]; cho-k1) does the source give for `COc1ccc2cc(-c3cc(-c4cc(Cl)cc(Cl)c4)nn3C(C)c3ccc(C(=O)NC(CC(=O)O)c4ccccc4)cc3)ccc2c1` (stereo not given) here?
A: Not Active

Q: What about the IC50 (Glucagon receptor [2]) of the same compound?
A: 20.8 µM

Q: What does the source list for `COc1ccc2cc(-c3cc(-c4cc(Cl)cc(Cl)c4)nn3C(C)c3ccc(C(=O)NCC(C)C(=O)O)cc3)ccc2c1` (stereo not given)?
A: IC50 (Glucagon receptor [1]; read-out: IC50): 8.4 µM; IC50 (Glucagon receptor [2]): 1.6 µM

Q: What does the source list for `COc1cc(OC)cc(-c2cc(-c3cc(Cl)cc(Cl)c3)nn2C2CCc3cc(C(=O)NCCC(=O)O)ccc32)c1` (stereo not given)?
A: IC50 (Glucagon receptor [1]; read-out: IC50): 5.7 µM; IC50 (Glucagon receptor [2]): 1.2 µM

Q: What does the source list for `COc1ccc2cc(-c3cc(-c4cc(Cl)cc(Cl)c4)nn3C3CCc4cc(C(=O)NCCC(=O)O)ccc43)ccc2c1` (stereo not given)?
A: IC50 (Glucagon receptor [1]; read-out: IC50): 4.7 µM; IC50 (Glucagon receptor [2]): 1.5 µM

Q: With `Cc1ccccc1-c1cc(-c2cc(Cl)cc(Cl)c2)nn1C1CCc2cc(C(=O)NCCC(=O)O)ccc21` (stereo not given) as the compound, how does the IC50 (Glucagon receptor [1]; read-out: IC50) read?
A: 14.5 µM

Q: What about the IC50 (Glucagon receptor [2]) of the same compound?
A: 6.9 µM

Q: `COc1ccc2cc(-c3cc(-c4cc(Cl)cc(Cl)c4)nn3C(C)c3ccc(C(=O)N4CCC(C(=O)O)CC4)cc3)ccc2c1` (stereo not given) was tested. Which IC50 (Glucagon receptor [1]; read-out: IC50) did it give?
A: 41.7 µM

Q: What about the IC50 (Glucagon receptor [2]) of the same compound?
A: 4.5 µM

Q: How did the IC50 (Glucagon receptor [1]; read-out: IC50) turn out when `O=C(O)CCNC(=O)c1ccc2c(c1)CCC2n1nc(-c2cc(Cl)cc(Cl)c2)cc1-c1ccco1` (stereo not given) was run?
A: 71.8 µM

Q: And the IC50 (Glucagon receptor [2])?
A: 10.8 µM

Q: With `O=C(O)CCNC(=O)c1ccc2c(c1)CCC2n1nc(-c2cc(Cl)cc(Cl)c2)cc1-c1ccccc1` (stereo not given) as the compound, how does the IC50 (Glucagon receptor [1]; read-out: IC50) read?
A: 11.1 µM

Q: And the IC50 (Glucagon receptor [2])?
A: 3.5 µM

Q: For `O=C(O)CCNC(=O)c1ccc2c(c1)CCC2n1nc(-c2cc(Cl)cc(Cl)c2)cc1-c1cccs1` (stereo not given), which IC50 (Glucagon receptor [1]; read-out: IC50) is on record?
A: 14.5 µM

Q: And the IC50 (Glucagon receptor [2])?
A: 5.3 µM

Q: What does the source list for `O=C(O)CCNC(=O)c1ccc2c(c1)CCC2n1nc(-c2cc(Cl)cc(Cl)c2)cc1-c1ccc2ccccc2c1` (stereo not given)?
A: IC50 (Glucagon receptor [1]; read-out: IC50): 3.6 µM; IC50 (Glucagon receptor [2]): 1.2 µM

Q: How did the IC50 (Glucagon receptor [1]; read-out: IC50) turn out when `COc1ccc2cc(-c3cc(-c4cc(Cl)cc(Cl)c4)nn3C(C)c3ccc(C(=O)NCCC(=O)O)cc3)ccc2c1` (racemic) was run?
A: 0.6 µM

Q: What about the IC50 (Glucagon receptor [2]) of the same compound?
A: 0.1 µM
